Results gathered from unrelated publications.
Target: Dual specificity protein kinase TTK (TTK, Homo sapiens, UniProt P33981)
One construct used (P33981 1-857): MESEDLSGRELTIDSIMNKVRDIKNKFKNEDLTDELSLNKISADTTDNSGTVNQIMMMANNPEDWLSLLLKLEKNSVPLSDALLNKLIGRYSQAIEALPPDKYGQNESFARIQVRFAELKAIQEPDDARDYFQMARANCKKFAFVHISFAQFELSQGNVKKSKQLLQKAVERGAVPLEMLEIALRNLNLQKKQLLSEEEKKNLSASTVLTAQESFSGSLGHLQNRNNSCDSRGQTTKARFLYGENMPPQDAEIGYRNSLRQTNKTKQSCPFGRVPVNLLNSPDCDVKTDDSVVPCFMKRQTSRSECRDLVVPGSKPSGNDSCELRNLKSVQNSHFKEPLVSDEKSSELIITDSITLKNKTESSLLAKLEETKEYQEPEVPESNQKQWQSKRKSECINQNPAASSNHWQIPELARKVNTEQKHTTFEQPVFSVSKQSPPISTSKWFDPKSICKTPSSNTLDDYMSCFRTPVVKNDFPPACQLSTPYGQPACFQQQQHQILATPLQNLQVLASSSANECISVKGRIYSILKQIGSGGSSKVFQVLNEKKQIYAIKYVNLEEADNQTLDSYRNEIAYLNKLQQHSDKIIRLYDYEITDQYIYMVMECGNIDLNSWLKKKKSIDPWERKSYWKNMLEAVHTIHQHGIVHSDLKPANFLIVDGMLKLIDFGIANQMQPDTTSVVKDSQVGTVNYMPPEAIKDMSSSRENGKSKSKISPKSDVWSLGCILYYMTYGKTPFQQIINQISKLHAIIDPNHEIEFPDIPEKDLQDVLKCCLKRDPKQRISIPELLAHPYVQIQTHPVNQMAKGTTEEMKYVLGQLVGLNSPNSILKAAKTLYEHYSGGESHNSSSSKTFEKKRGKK

For CCOC(=O)c1cc2cc(-c3cc(C(=O)NCc4ccc(C(=O)O)cc4)nn3C)ccc2[nH]1, the remaining binding was 93% (cell-free assay; competition with immobilised ligand; 0.1 µM).
The remaining binding of c1cnn2ncc(-c3ccnc(N4CCC45COC5)n3)c2c1 is reported as 61% (binding; 1 µM).
CO[C@@H](C)c1c(Nc2ccc([C@@H](N(C)C(=O)C3CCS(=O)(=O)CC3)C(F)(F)F)cc2)cnc2cc(Cl)nn12 gave a remaining binding of 100% (cell-free assay; competition with immobilised ligand; 1 µM).
The remaining binding of O=C(NCCCN1CCOCC1)c1ccc(Nc2nccc(-c3cc4ccccc4s3)n2)cc1 is reported as 72% (binding; competition with immobilised ligand; 1 µM).
For COc1ncc2cc3ccccc3nc2c1C#N, the remaining binding was 85% (cell-free assay; competition with immobilised ligand; 5 µM).
With O=C(NCC1CCOCC1)c1n[nH]cc1NC(=O)c1c(F)cccc1F the remaining binding was 84% (binding; competition with immobilised ligand; 1 µM).
CNC(=O)Nc1ccc2c(c1)CC[C@@]21OC(=O)N(CC(=O)N(Cc2ccc(F)cc2)[C@@H](C)C(F)(F)F)C1=O has a remaining binding of 100% (cell-free assay; competition with immobilised ligand; 1 µM).
For Cc1cnn2ncc(-c3ccnc(N(C)C)n3)c2c1, the remaining binding was 100% (binding; 1 µM).
NS(=O)(=O)c1cc(NC(=O)Cc2ccccc2)ccc1Oc1cccc(Cl)c1 gave a remaining binding of 91% (cell-free assay; competition with immobilised ligand; 1 µM).
The remaining binding of O=C(c1ccc(Nc2nccc(-c3cc4ccccc4s3)n2)cc1)N1CCC(N2CCCC2)CC1 is reported as 57% (binding; competition with immobilised ligand; 1 µM).
With CCN1CCN(Cc2ccc(C(=O)Nc3ccc(C)c(Oc4ccc5c(c4)CC(=O)N5)c3)cc2C(F)(F)F)CC1 the remaining binding was 100% (binding; competition with immobilised ligand; 1 µM).
With CCC(=O)N[C@H]1CC[C@@H](C(=O)N(C)c2ccc(-c3nc4ccccc4o3)cc2)C1 the remaining binding was 100% (cell-free assay; competition with immobilised ligand; 1 µM).
C[C@H]1CCN(c2nccc(-c3cnn4ncccc34)n2)C1 has a remaining binding of 34% (binding; 1 µM).
O=C(NCCCN1CCOCC1)c1ccc(Nc2ncc(Cl)c(-c3ccc(Cl)s3)n2)cc1 has a remaining binding of 58% (binding; competition with immobilised ligand; 1 µM).
N[C@H]1CCN(c2nccc(-c3cnn4ncccc34)n2)C1 gave a remaining binding of 93% (binding; 1 µM).
COc1cnc(Nc2cccc(S(N)(=O)=O)c2)nc1N1CCN(c2ccccc2)CC1 gave a remaining binding of 83% (binding; competition with immobilised ligand; 1 µM).
CC1=C(C#N)C(c2ccc3c(c2)c(NC(=O)c2ccccc2C)nn3C)C(C#N)=C(C)N1 gave a remaining binding of 82% (cell-free assay; competition with immobilised ligand; 1 µM).
The remaining binding of CN(CCCC(F)(F)F)c1nccc(-c2cnn3ncccc23)n1 is reported as 64% (binding; 1 µM).
c1cncc(-c2cccc(Nc3nccc(NC4CCCCC4)n3)c2)c1 gave a remaining binding of 30% (binding; competition with immobilised ligand; 10 µM).
The remaining binding of COc1cnc(Nc2cccc(S(N)(=O)=O)c2)nc1N1CCN(c2ccccc2)C(=O)C1 is reported as 77% (binding; competition with immobilised ligand; 1 µM).
C[C@@H](c1ccc(-n2cnc3c(N)ncnc32)cc1)N1CCc2nn(C)c(Cc3ccccc3)c2C1=O has a remaining binding of 85% (binding; competition with immobilised ligand; 0.1 µM).
